Assay results published in ChEMBL document CHEMBL1914395, “Design, synthesis, and biological evaluation of callophycin A and analogues as potential chemopreventive and anticancer agents” (Bioorg Med Chem, 2011).

Assays:
[1] = molecular target: NAD(P)H dehydrogenase [quinone] 1 (Mus musculus) (UniProt Q64669); experiment: Induction of quinone reductase 1 activity in mouse Hepa-1c1c7 cells at 50 uM by MTT assay relative to untreated control; type: cell-based
In short: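 Hepa 1c1c7 murine hepatoma cells treated with compound at 50 μM. QR1 measured by NADPH-dependent, menadiol-mediated reduction of MTT to formazan. Protein measured by crystal violet staining of identical plates. Specific activity is nmol formazan per mg protein per min. Induction ratio is treated versus DMSO-treated control.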

[2] = molecular target: NAD(P)H dehydrogenase [quinone] 1 (Mus musculus) (UniProt Q64669); experiment: Induction of quinone reductase 1 activity in mouse Hepa-1c1c7 cells assessed as cell survival at 50 uM by MTT assay relative to control; type: cell-based
[3] = molecular target: T1, Aromatase (Homo sapiens, UniProt P11511); experiment: Inhibition of aromatase at 50 uM after 10 mins preincubation by plate reader relative to control
T1 sequence (P11511 whole entry): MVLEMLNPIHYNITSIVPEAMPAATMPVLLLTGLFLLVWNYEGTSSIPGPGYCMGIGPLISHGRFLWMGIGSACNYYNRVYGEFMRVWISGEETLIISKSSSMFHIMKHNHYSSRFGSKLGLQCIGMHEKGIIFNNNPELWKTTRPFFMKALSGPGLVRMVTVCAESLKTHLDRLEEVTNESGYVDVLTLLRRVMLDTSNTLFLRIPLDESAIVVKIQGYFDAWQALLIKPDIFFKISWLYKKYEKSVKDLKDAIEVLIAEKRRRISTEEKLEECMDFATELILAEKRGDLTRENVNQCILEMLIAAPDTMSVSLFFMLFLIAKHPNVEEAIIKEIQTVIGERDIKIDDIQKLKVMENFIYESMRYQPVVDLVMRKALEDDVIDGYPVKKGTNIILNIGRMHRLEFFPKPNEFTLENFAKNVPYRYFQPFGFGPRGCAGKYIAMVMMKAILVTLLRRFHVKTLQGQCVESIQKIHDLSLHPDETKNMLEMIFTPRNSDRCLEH
In short: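 CYP19 enzyme. Compound pre-incubated 10 min with an NADPH-regenerating system (NADP+, glucose 6-phosphate, G6PDH, MgCl2, albumin) in 50 mM potassium phosphate pH 7.4. Enzyme and 0.4 μM dibenzylfluorescein substrate then added, 30 min at 37 °C. Quenched with 2 N NaOH and incubated a further 2 h at 37 °C. Fluorescence read at ex 485/em 530 nm. Compound tested at 50 μM.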

[4] = molecular target: T2, Nitric oxide synthase, inducible (Mus musculus) (UniProt P29477); experiment: Inhibition of iNOS-mediated nitric oxide production in LPS-stimulated mouse RAW 264.7 cells at 50 uM pretreated 15 mins before LPS challenge measured after 20 hrs relative to control; type: cell-based
T2 sequence (whole entry): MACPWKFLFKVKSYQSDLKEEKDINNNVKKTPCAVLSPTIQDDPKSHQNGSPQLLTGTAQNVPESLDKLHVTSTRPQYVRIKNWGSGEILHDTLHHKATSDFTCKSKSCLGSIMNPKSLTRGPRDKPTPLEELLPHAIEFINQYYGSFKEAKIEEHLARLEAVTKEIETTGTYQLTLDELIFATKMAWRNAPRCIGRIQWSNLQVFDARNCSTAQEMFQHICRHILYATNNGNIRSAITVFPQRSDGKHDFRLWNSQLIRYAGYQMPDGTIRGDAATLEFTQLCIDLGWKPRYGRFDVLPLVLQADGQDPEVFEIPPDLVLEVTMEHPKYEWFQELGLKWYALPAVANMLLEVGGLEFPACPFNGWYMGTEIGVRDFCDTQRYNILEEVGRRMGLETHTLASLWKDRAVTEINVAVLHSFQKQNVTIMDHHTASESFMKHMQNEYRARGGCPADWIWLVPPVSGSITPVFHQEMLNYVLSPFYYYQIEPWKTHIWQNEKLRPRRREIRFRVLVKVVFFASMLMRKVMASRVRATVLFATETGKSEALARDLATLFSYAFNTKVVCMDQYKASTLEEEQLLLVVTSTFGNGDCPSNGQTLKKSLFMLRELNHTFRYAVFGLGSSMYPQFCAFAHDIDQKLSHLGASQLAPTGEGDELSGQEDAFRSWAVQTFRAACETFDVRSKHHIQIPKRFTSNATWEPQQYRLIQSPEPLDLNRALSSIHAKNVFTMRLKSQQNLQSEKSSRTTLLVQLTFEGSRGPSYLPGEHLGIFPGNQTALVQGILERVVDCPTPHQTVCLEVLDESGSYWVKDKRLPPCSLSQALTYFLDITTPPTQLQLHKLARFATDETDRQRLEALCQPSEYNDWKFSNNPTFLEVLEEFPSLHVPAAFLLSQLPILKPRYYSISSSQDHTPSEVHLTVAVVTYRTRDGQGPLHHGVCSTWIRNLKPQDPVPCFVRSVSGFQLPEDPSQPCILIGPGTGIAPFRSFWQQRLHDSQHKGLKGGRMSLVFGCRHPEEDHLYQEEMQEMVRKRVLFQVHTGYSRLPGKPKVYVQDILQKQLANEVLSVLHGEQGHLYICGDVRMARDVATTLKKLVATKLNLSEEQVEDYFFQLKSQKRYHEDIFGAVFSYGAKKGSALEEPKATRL
In short: (§1)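 RAW 264.7 cells cultured 24 h at 37°C, then given serially diluted compounds for 15 min before LPS (1 μg/mL) for 20 h. Nitrite in the medium measured with Griess reagent at 540 nm against a sodium nitrite standard curve. Cytotoxicity checked by SRB under the same conditions.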

[5] = molecular target: T2, Nitric oxide synthase, inducible (Mus musculus); experiment: Inhibition of iNOS-mediated nitric oxide production in LPS-stimulated mouse RAW 264.7 cells assessed as cell survival at 50 uM pretreated 15 mins before LPS challenge measured after 20 hrs relative to control; type: cell-based
In short: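 RAW 264.7 cells were incubated at 37°C, 5% CO2 for 24 h. They were then exposed to compound for 15 min before LPS (1 μg/mL) was added for 20 h. Cytotoxicity was measured by SRB staining under the same conditions. Survival is expressed as % relative to vehicle-treated controls at 50 μM.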

[6] = molecular target: T3, Nitric oxide synthase, inducible (Mus musculus, UniProt P29477); experiment: Inhibition of iNOS-mediated nitric oxide production in LPS-stimulated mouse RAW 264.7 cells pretreated 15 mins before LPS challenge measured after 20 hrs relative to control; type: cell-based; in short: as §1
T3 sequence (P29477 whole entry): T2 sequence (whole entry)

[7] = tested on: HEK293; experiment: Inhibition of TNF-alpha-induced NFkappaB activation in human HEK293 cells at 50 uM after 6 hrs by luciferase assay relative to control; type: cell-based
In short: (§2)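 Cells incubated 6 h with TNFα plus test compound, then luciferase activity measured. Results expressed as percent of TNFα-treated control. Screening concentration 50 μM.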

[8] = tested on: HEK293; experiment: Inhibition of TNF-alpha-induced NFkappaB activation in human HEK293 cells assessed as cell survival at 50 uM after 6 hrs by luciferase assay relative to control; type: cell-based
[9] = tested on: MCF7; experiment: Antiproliferative activity against human MCF7 cells assessed as survival at 50 uM after 72 hrs by SRB assay relative to control; type: functional; settings: MCF7, 72 h, read-out: Survival
In short: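 MCF7 cells (1 × 10^4 per well) were plated onto compound and kept at 37°C, 5% CO2 for 72 h. Cells were fixed in 10% TCA for 30 min and stained with 0.4% SRB in 1% acetic acid for 30 min. Bound dye was dissolved in 10 mM Tris (pH 10.0) and read at 515 nm. Survival is given as % of DMSO-treated controls, screened at 50 μM.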

[10] = tested on: MCF7; experiment: Antiproliferative activity against human MCF7 cells after 72 hrs by SRB assay; type: functional, cell-based; settings: MCF7, 72 h
In short: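 MCF7 cells, 1 × 10^4 per well, plated directly onto compounds and incubated 72 h at 37°C, 5% CO2. Fixed with 10% TCA, stained with 0.4% SRB in 1% acetic acid. Bound dye dissolved in 10 mM Tris pH 10.0, absorbance read at 515 nm. Survival expressed relative to DMSO-treated controls.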

[11] = molecular target: NAD(P)H dehydrogenase [quinone] 1 (Mus musculus) (UniProt Q64669); experiment: Induction of quinone reductase 1 in mouse Hepa 1c1c7 cells assessed as concentration of compound required to double enzyme activity by MTT assay; type: cell-based
In short: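 Dose-response in Hepa 1c1c7 cells, run for substances with induction ratio >2 at 50 μM. QR1 activity measured as menadiol-mediated, NADPH-dependent MTT reduction to formazan, normalised to crystal violet protein content. CD is the concentration that doubles specific activity relative to DMSO control.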

[12] = Inhibition of TNF-alpha-induced NFkappaB activation in human HEK293 cells after 6 hrs by luciferase assay; type: cell-based; settings: HEK293, 6 h; in short: as §2

NAD(P)H dehydrogenase [quinone] 1 (Mus musculus), sequence (Q64669 whole entry): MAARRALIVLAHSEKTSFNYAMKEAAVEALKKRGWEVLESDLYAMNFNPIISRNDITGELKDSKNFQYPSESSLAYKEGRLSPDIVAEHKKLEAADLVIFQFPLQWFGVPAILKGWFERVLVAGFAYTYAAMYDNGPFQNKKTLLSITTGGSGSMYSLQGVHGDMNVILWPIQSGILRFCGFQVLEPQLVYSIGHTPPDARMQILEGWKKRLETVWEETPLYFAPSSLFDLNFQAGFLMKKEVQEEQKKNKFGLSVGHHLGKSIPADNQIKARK

| SMILES | Ratio [1] | Survival [2] | inhibition at 50 µM [3] | inhibition [4] | Survival [5] | IC50 [6] | inhibition [7] | Survival [8] | viability at 50 µM [9] | IC50 [10] | CD [11] | IC50 [12] |
| --- | --- | --- | --- | --- | --- | --- | --- | --- | --- | --- | --- | --- |
| COC(=O)[C@H]1Cc2c([nH]c3ccccc23)CN1C(=O)NC12CC3CC(CC(C3)C1)C2 | 0.4 | 30.6% | 39.9% | 64.7% | 63.2% | 11.7 µM | 36.5% | 110% | 9.9% | 14.7 µM |  |  |
| COC(=O)[C@H]1Cc2c([nH]c3ccccc23)CN1C(=O)NC(C)C | 2.7 | 77% | 32.6% | 16.2% | 89.4% |  | 73.7% | 143% | 66.1% |  | 8.6 µM | 21.2 µM |
| COC(=O)[C@@H]1Cc2c([nH]c3ccccc23)CN1C(=O)NC1CCCCC1 | 1.1 | 71.5% | 33% | 53.8% | 79% | 41.1 µM | 44.7% | 111% | 26.3% | 35.8 µM |  |  |
| CC[C@@]1(O)C(=O)OCc2c1cc1n(c2=O)Cc2cc3ccccc3nc2-1 [CAMPTOTHECIN] |  |  |  |  |  |  |  |  |  | 0.056 µM |  |  |
| CCCCCNC(=O)N1Cc2[nH]c3ccccc3c2C[C@H]1C(=O)OC | 4.9 | 7.8% | -0.04% | 8.7% | 94.9% |  | 35.5% | 110% | 40.3% | 38.4 µM | 3.8 µM |  |
| CCCCCNC(=O)N1Cc2[nH]c3ccccc3c2C[C@@H]1C(=O)OC | 4.3 | 12.7% | 11.1% | 36.2% | 90.5% |  | 62.1% | 140% | 50.5% |  | 0.2 µM | 15.9 µM |
| O=C(O)[C@@H]1Cc2c([nH]c3ccccc23)CN1Cc1ccccc1 | 2.4 | 105% | 28% | 6.9% | 119% |  | 59.5% | 49.1% |  |  | 8.1 µM | 21.4 µM |
| COC(=O)[C@@H]1Cc2c([nH]c3ccccc23)CN1Cc1ccccc1 | 1.6 | 100% | 31.5% | 68.2% | 85.9% | 32 µM | 60.4% | 28.8% |  |  |  | 30.7 µM |
| COC(=O)[C@@H]1Cc2c([nH]c3ccccc23)CN1 | 1.1 | 125% | 18.3% | 12.5% | 104% |  | 58.3% | 38.6% |  |  |  | 38.9 µM |
| COC(=O)[C@H]1Cc2c([nH]c3ccccc23)CN1C(=O)NC1CCCCC1 | 1 | 71.8% | 24.4% | 55% | 83.8% | 41.6 µM | 20.9% | 101% | 5.3% | 18.4 µM |  |  |
| COC(=O)[C@H]1Cc2c([nH]c3ccccc23)CN1Cc1ccccc1 | 1.2 | 96.8% | 38.4% | 74.7% | 81.2% | 32.9 µM | 54.4% | 77.1% |  |  |  | 44.2 µM |
